Assay [1] addresses T1, Tyrosine-protein kinase receptor UFO (Homo sapiens, UniProt P30530).
T1 sequence (P30530 whole entry): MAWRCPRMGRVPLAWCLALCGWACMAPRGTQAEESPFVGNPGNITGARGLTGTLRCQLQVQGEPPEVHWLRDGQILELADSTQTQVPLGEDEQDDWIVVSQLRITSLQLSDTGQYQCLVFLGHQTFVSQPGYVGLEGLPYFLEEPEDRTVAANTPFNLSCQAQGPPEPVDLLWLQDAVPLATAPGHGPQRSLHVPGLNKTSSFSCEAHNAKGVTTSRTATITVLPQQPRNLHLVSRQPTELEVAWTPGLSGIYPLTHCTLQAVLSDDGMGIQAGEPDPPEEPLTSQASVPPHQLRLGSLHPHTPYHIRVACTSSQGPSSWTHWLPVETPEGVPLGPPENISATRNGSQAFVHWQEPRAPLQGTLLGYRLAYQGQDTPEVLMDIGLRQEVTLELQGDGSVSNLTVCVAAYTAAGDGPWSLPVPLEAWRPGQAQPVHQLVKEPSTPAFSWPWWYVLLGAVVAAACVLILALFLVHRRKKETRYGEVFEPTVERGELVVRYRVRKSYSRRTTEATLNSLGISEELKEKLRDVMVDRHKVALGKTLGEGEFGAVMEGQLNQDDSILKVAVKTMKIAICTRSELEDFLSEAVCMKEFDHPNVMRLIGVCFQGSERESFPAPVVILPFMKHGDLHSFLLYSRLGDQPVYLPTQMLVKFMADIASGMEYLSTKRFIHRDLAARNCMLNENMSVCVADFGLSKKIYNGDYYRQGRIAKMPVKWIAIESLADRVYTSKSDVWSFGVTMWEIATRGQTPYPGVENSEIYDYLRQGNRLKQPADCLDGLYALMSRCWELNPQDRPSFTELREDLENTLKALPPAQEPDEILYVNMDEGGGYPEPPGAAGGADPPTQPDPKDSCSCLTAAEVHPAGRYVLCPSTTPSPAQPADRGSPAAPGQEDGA
The experiment in a line: Inhibition of N-terminal His-tagged recombinant human AXL (473 to end amino acids) expressed by baculovirus in Sf9 cells using axltide substrate and ATP by ADP-Glo luminescence assay. A general note: ADP-Glo turns the ADP formed in a reaction into a luminescent signal.

The next assay has as its system A549. Kind of assay: Antiproliferative activity against human A549 cells after 2 days by spectrophotometric analysis. The note with it: A549, 48 h. The format is functional.
The next assay relates to U-87 MG. Kind of assay: Antiproliferative activity against human U87MG cells after 2 days by spectrophotometric analysis. To be noted: 48 h. The format is functional, U-87MG ATCC.
The test system of the next assay is HeLa. Kind of assay: Antiproliferative activity against human HeLa cells after 2 days by spectrophotometric analysis. The format is functional. The note with it: 48 h. The procedure, abridged: (§1)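 Cells from ATCC were kept in RPMI 1640 with 5% FBS. They were exposed to graded concentrations in DMSO/RPMI for 48 h at 37 C under 5% CO2, then fixed with 50% trichloroacetic acid. Cellular protein was read at 540 nm at time zero and at 48 h, with and without compound. TGI (100% growth inhibition) was taken from the concentration-response curve.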

The test system of another assay is OVCAR-3. Kind of assay: Antiproliferative activity against human OVCAR3 cells after 2 days by spectrophotometric analysis. The format is functional. The note with it: OVCAR-3, 48 h. The procedure, abridged: as §1
For a further assay, the system named is HepG2. The experiment in a line: Antiproliferative activity against human HepG2 cells after 2 days by spectrophotometric analysis. The note with it: HepG2, 48 h. Format: functional.

A word on the IC50: it is the concentration that inhibits the measured activity by half. Broadly, the GI50 is the concentration giving 50% growth inhibition. Read a high GI50 as lower sensitivity of the cells.

Turning to `CN(c1cccc2c1CN(c1nc(Nc3ccc(Cl)c(C(F)(F)F)c3)ncc1C(F)(F)F)C2)S(C)(=O)=O`, in assay [1], the IC50 is > 20 µM. In addition, the concentration for 50% growth inhibition (GI50) in the assay on A549 is 15.2 µM; with U-87 MG it was > 30 µM; with HeLa, 11.1 µM; in the assay on OVCAR-3 it was > 50 µM; with HepG2 it was 16 µM.

Take `CN(c1cccc2c1CN(c1nc(Nc3ccc4c(c3)OCO4)ncc1C(F)(F)F)C2)S(C)(=O)=O`: the GI50 with A549 was 12.1 µM; in the assay with U-87 MG it was > 30 µM; in the assay with HeLa, 6.3 µM; in the assay on OVCAR-3, > 30 µM; in the assay on HepG2, 9.8 µM.

As for `Cc1cc(Cl)ccc1Nc1ncc(C(F)(F)F)c(N2Cc3cccc(N(C)S(C)(=O)=O)c3C2)n1`, the IC50 in assay [1] is > 20 µM. Besides, the GI50 in the assay on A549 was 25.5 µM; with U-87 MG it was 28.3 µM; in the assay on HeLa, 17.4 µM; in the assay on OVCAR-3, > 30 µM; in the assay on HepG2, 19.6 µM.

As to `COc1cc(Nc2ncc(C(F)(F)F)c(N3Cc4cccc(N(C)S(C)(=O)=O)c4C3)n2)cc(OC)c1`, the GI50 in the assay with A549 was 24.8 µM; with U-87 MG, > 30 µM; with HeLa, 7 µM; in the assay with OVCAR-3, 0.63 µM; with HepG2 it was 1.8 µM.

Take `Cc1cc(C)cc(Nc2ncc(C(F)(F)F)c(N3Cc4cccc(N(C)S(C)(=O)=O)c4C3)n2)c1`: the IC50 in assay [1] is > 20 µM. The GI50 with A549, with U-87 MG, in the assay with HeLa, in the assay on OVCAR-3 and with HepG2 was > 30 µM throughout.

Take `COc1cc(Nc2ncc(C(F)(F)F)c(N3Cc4cccc(N(C)S(C)(=O)=O)c4C3)n2)c(OC)cc1Cl`: the IC50 in assay [1] was > 20 µM. Also, the GI50 in the assay on A549 is 7.3 µM; in the assay on U-87 MG, 6.2 µM; in the assay with HeLa it was 16.5 µM; with OVCAR-3, > 30 µM; in the assay on HepG2 it was 25.6 µM.

Turning to `CN(c1cccc2c1CN(c1nc(Nc3ccc(C(F)(F)F)cc3)ncc1C(F)(F)F)C2)S(C)(=O)=O`, the IC50 in assay [1] was > 20 µM. The GI50 in the assay with A549, in the assay on U-87 MG, in the assay on HeLa, in the assay on OVCAR-3 and in the assay with HepG2 was > 30 µM throughout.

For `CN(c1cccc2c1CN(c1nc(Nc3cccc(Oc4ccccc4)c3)ncc1C(F)(F)F)C2)S(C)(=O)=O`, the GI50 with A549 was 19 µM; with U-87 MG, 19.5 µM; with HeLa, 4.3 µM; in the assay with OVCAR-3, 24.9 µM; with HepG2, 23 µM.

Take `CN(c1cccc2c1CN(c1nc(Nc3ccc(N4CCOCC4)cc3)ncc1C(F)(F)F)C2)S(C)(=O)=O`: the GI50 in the assay on A549 was found to be 2.5 µM; with U-87 MG, 6.8 µM; in the assay on HeLa, 0.79 µM; in the assay with OVCAR-3 it was 2.4 µM; in the assay on HepG2, 1.9 µM.

For the compound `COc1ccc(C(F)(F)F)cc1Nc1ncc(C(F)(F)F)c(N2Cc3cccc(N(C)S(C)(=O)=O)c3C2)n1`, in assay [1], the IC50 was > 20 µM. Also, the GI50 in the assay on A549 is > 30 µM; in the assay with U-87 MG, > 30 µM; with HeLa, 17.2 µM; in the assay with OVCAR-3, > 30 µM; with HepG2, > 30 µM.

As to `COc1ccc(Nc2ncc(C(F)(F)F)c(N3Cc4cccc(N(C)S(C)(=O)=O)c4C3)n2)cc1C(F)(F)F`, in assay [1], the IC50 is > 20 µM. Further, the GI50 with A549 was > 30 µM; with U-87 MG, 29.4 µM; in the assay with HeLa it was 14 µM; in the assay with OVCAR-3 it was > 30 µM; in the assay with HepG2, > 30 µM.

On to `CN(c1cccc2c1CN(c1nc(Nc3ccc(Nc4ccccc4)cc3)ncc1C(F)(F)F)C2)S(C)(=O)=O`, for which the IC50 in assay [1] was > 20 µM. Further, the concentration for 50% growth inhibition (GI50) was 6.2 µM in the assay with A549; 29.8 µM in the assay with U-87 MG; 7.3 µM in the assay on HeLa; > 50 µM in the assay with OVCAR-3; 8.6 µM with HepG2.

With `Cc1ccc(Nc2ncc(C(F)(F)F)c(N3Cc4cccc(N(C)S(C)(=O)=O)c4C3)n2)c(Cl)c1`, in assay [1], the IC50 was > 20 µM. In addition, the GI50 in the assay on A549 was > 30 µM; in the assay on U-87 MG it was > 30 µM; in the assay on HeLa it was 10.9 µM; in the assay with OVCAR-3, > 30 µM; with HepG2 it was > 30 µM.

Regarding `COc1cc(Nc2ncc(C(F)(F)F)c(N3Cc4cccc(N(C)S(C)(=O)=O)c4C3)n2)cc(C(F)(F)F)c1`, the 50% growth inhibitory concentration (GI50) with A549 is > 30 µM; in the assay with U-87 MG it was > 30 µM; in the assay on HeLa it was 5.1 µM; in the assay on OVCAR-3, > 30 µM; in the assay on HepG2 it was 22.1 µM.

Take `CN(c1cccc2c1CN(c1nc(Nc3cccc(C(F)(F)F)c3)ncc1C(F)(F)F)C2)S(C)(=O)=O`: the GI50 was > 30 µM in the assay on A549; > 30 µM in the assay on U-87 MG; 5.3 µM with HeLa; > 30 µM with OVCAR-3; > 30 µM with HepG2.

Take `CN(c1cccc2c1CN(c1nc(Nc3cc(C(F)(F)F)cc(C(F)(F)F)c3)ncc1C(F)(F)F)C2)S(C)(=O)=O`: in assay [1], the IC50 is > 20 µM. Besides, the GI50 in the assay with A549 was > 30 µM; in the assay with U-87 MG, 16.8 µM; in the assay on HeLa, 9.2 µM; in the assay on OVCAR-3 it was > 30 µM; with HepG2, 10.3 µM.

In the case of `CN(c1cccc2c1CN(c1nc(Nc3ccccc3N3CCOCC3)ncc1C(F)(F)F)C2)S(C)(=O)=O`, the IC50 in assay [1] was > 20 µM. Moreover, the GI50 in the assay with A549 is > 30 µM; in the assay on U-87 MG it was > 30 µM; in the assay on HeLa, 23.9 µM; in the assay with OVCAR-3, > 50 µM; in the assay with HepG2 it was > 30 µM.

For `Cc1ccc(Nc2ncc(C(F)(F)F)c(N3Cc4cccc(N(C)S(C)(=O)=O)c4C3)n2)c(C)c1`, the GI50 with A549 is 20.7 µM; in the assay on U-87 MG, > 30 µM; with HeLa it was 10.6 µM; in the assay with OVCAR-3 it was > 30 µM; in the assay on HepG2, 19.1 µM.

Regarding `CN(c1ncccc1CNc1nc(Nc2ccc3c(c2)CC(=O)N3)ncc1C(F)(F)F)S(C)(=O)=O`, the GI50 came to 2.1 µM with A549; 3.7 µM with U-87 MG; 1.7 µM in the assay on HeLa; 1.8 µM with OVCAR-3; 1.2 µM with HepG2.

As for `COc1cc(N2CCN(C(C)=O)CC2)ccc1Nc1ncc(C(F)(F)F)c(N2Cc3cccc(N(C)S(C)(=O)=O)c3C2)n1`, the GI50 was 3.3 µM in the assay on A549; 4.7 µM in the assay on U-87 MG; 1.3 µM with HeLa; 1.6 µM in the assay on OVCAR-3; 3.8 µM in the assay on HepG2.

`Cc1cc(F)ccc1Nc1ncc(C(F)(F)F)c(N2Cc3cccc(N(C)S(C)(=O)=O)c3C2)n1`: the GI50 with A549 is > 30 µM; in the assay with U-87 MG, > 30 µM; with HeLa, 6.5 µM; with OVCAR-3, > 30 µM; in the assay on HepG2 it was 16.8 µM.

As to `Cc1ccc(Nc2ncc(C(F)(F)F)c(N3Cc4cccc(N(C)S(C)(=O)=O)c4C3)n2)cc1C`, the IC50 in assay [1] was > 20 µM. For the same compound, the GI50 in the assay with A549, with U-87 MG, in the assay on HeLa, in the assay on OVCAR-3 and in the assay with HepG2 was > 30 µM in each case.

As to `CN(c1cccc2c1CN(c1nc(Nc3cc(Cl)cc(C(F)(F)F)c3)ncc1C(F)(F)F)C2)S(C)(=O)=O`, in assay [1], the IC50 was > 30 µM. For the same compound, the GI50 in the assay on A549 is 6.7 µM; in the assay with U-87 MG, 5.5 µM; in the assay on HeLa, 4.3 µM; in the assay with OVCAR-3, 21.5 µM; with HepG2 it was 9.9 µM.
